In brackets after ≈: the same amount, converted by molar mass.
Tests used:
[1] = system: Enterococcus faecalis; assay: Antibacterial activity against Enterococcus faecalis ATCC 29212 incubated for 24 hrs by broth microdilution method; assay type: functional; details: ATCC 29212, 24 h
[2] = biological target: DNA gyrase (Escherichia coli, UniProt P0AES4+P0AES6); assay: Inhibition of Escherichia coli GyrB A2B2 subunits assessed reduction in DNA supercoiling activity by malachite green dye based by spectrophotometry; assay type: protein-complex assay
Procedure, shortened: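 Inhibition was measured as loss of ATPase activity of the E. coli GyrB enzyme and reported as IC50.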

[3] = system: Staphylococcus aureus; assay: Antibacterial activity against Staphylococcus aureus ATCC 29213 incubated for 24 hrs by broth microdilution method; assay type: functional; details: ATCC 29213, 24 h
[4] = system: Haemophilus influenzae; assay: Antibacterial activity against Haemophilus influenzae ATCC 49247 incubated for 24 hrs by broth microdilution method; assay type: functional; details: ATCC 49247, 24 h
[5] = Retention time of the compound by HPLC method; assay type: physicochemical
[6] = system: Streptococcus pyogenes; assay: Antibacterial activity against Streptococcus pyogenes ATCC 51339 incubated for 24 hrs by broth microdilution method; assay type: functional; details: ATCC 51339, 24 h
[7] = system: Escherichia coli; assay: Antibacterial activity against Escherichia coli N43 expressing efflux pump mutant incubated for 24 hrs by broth microdilution method; assay type: functional; details: N43, 24 h
[8] = system: Staphylococcus epidermidis; assay: Antibacterial activity against Staphylococcus epidermidis ATCC 12228 incubated for 24 hrs by broth microdilution method; assay type: functional; details: ATCC 12228, 24 h
[9] = system: Escherichia coli; assay: Antibacterial activity against Escherichia coli ATCC 25922 incubated for 24 hrs by broth microdilution method; assay type: functional; details: ATCC 25922, 24 h
[10] = system: Staphylococcus aureus; assay: Antibacterial activity against Staphylococcus aureus ATCC 29213 expressing GyrB T173N mutant incubated for 24 hrs by broth microdilution method; assay type: functional; details: ATCC 29213, 24 h
[11] = system: Staphylococcus aureus; assay: Antibacterial activity against Staphylococcus aureus ATCC 29213 expressing GyrB T173N and ParE T167N mutant incubated for 24 hrs by broth microdilution method; assay type: functional; details: ATCC 29213, 24 h
[12] = system: Streptococcus pneumoniae; assay: Antibacterial activity against Streptococcus pneumoniae ATCC 49616 incubated for 24 hrs by broth microdilution method; assay type: functional; details: ATCC 49616, 24 h
[13] = system: Streptococcus pyogenes; assay: Antibacterial activity against Streptococcus pyogenes ATCC 51339 expressing ParE A53S mutant incubated for 24 hrs by broth microdilution method; assay type: functional; details: ATCC 51339, 24 h

Compound	MIC [1] [µg/mL]	IC50 [2] [µM]	MIC [3] [µg/mL]	MIC [4] [µg/mL]	Retention_time [5] [min]	MIC [6] [µg/mL]	MIC [7] [µg/mL]	MIC [8] [µg/mL]	MIC [9] [µg/mL]	MIC [10] [µg/mL]	MIC [11] [µg/mL]	MIC [12] [µg/mL]	MIC [13] [µg/mL]
CCNC(=O)Nc1cc(N2CCN(C)CC2)c(C(=O)Nc2cccnc2)cn1	> 64	5.66	> 64	> 64	0.27	> 64							
CCNC(=O)Nc1ccc(C(=O)Nc2ccc(Cl)cc2)cn1	> 64	3.3	> 64	> 64	1.83	> 64							
CCNC(=O)Nc1cc(Nc2ccccc2)c(C(=O)Nc2cccc(Cl)c2)cn1	0.125 (≈ 0.305 µM)	0.15	0.5 (≈ 1.22 µM)	> 64	1.71	4 (≈ 9.76 µM)	> 64	0.5 (≈ 1.22 µM)	> 64	1 (≈ 2.44 µM)	> 64	1 (≈ 2.44 µM)	32 (≈ 78.1 µM)
CCNC(=O)Nc1cc(-c2cccnc2)c(C(=O)Nc2cccc(C)c2)cn1	64 (≈ 170 µM)	7.27	> 64	> 64	1.51	> 64							
CCNC(=O)Nc1cc(Nc2ccccc2)c(C(=O)NCc2cccnc2)cn1	0.5 (≈ 1.28 µM)	2	> 16	> 64	1.24	1 (≈ 2.56 µM)							
CCNC(=O)Nc1ccc(C(=O)Nc2cc(Cl)ccc2C)cn1	> 64	7.5	> 64	> 64	1.77	> 64							
CCNC(=O)Nc1cc(-c2cccnc2)c(C(=O)Nc2cccnc2)cn1	64 (≈ 177 µM)	1.13	> 64	> 64	1.12	64 (≈ 177 µM)							
CCNC(=O)Nc1cc(N2CCN(C)CC2)c(C(=O)Nc2cccc(Cl)c2)cn1	> 64	5.14	> 64	> 64	1.36	> 64							
CCNC(=O)Nc1ccc(C(=O)Nc2ccc(OC)c(OC)c2)cn1	32 (≈ 92.9 µM)	6.2	> 64	> 64	1.59	32 (≈ 92.9 µM)							> 64
CCNC(=O)Nc1ccc(C(=O)Nc2nccs2)cn1	> 64	0.42	> 64	> 64	1.52	> 64							

Continued, in another order:

MIC [1] [µg/mL]	IC50 [2] [µM]	MIC [3] [µg/mL]	MIC [4] [µg/mL]	Retention_time [5] [min]	MIC [6] [µg/mL]	Compound	MIC [7] [µg/mL]	MIC [8] [µg/mL]	MIC [9] [µg/mL]	MIC [10] [µg/mL]	MIC [11] [µg/mL]	MIC [12] [µg/mL]	MIC [13] [µg/mL]
> 16	4.9	> 16	> 64	1.93	> 16	CCNC(=O)Nc1cc(Oc2ccccc2)c(C(=O)Nc2ccccc2)cn1							
2 (≈ 5.12 µM)	4.81	> 64	> 64	1.3	8 (≈ 20.5 µM)	CCNC(=O)Nc1cc(NCc2cccnc2)c(C(=O)Nc2ccccc2)cn1							
> 64	18	> 64	> 64	1.26	> 64	CCNC(=O)Nc1cc(N2CCN(C)CC2)c(C(=O)Nc2cccc(C)c2)cn1							
> 64	8.4	> 64	> 64	1.64	> 64	CCNC(=O)Nc1ccc(C(=O)Nc2ccc3c(C)cc(=O)oc3c2)cn1							
64 (≈ 162 µM)	3.02	> 64	> 64	1.6	64 (≈ 162 µM)	CCNC(=O)Nc1cc(-c2cccnc2)c(C(=O)Nc2cccc(Cl)c2)cn1							
32 (≈ 83.2 µM)	0.55	> 64	> 64	1.44	64 (≈ 166 µM)	CCNC(=O)Nc1cc(-n2ccnc2)c(C(=O)Nc2cccc(Cl)c2)cn1							
> 16	7.7	> 64	> 16	1.69	> 16	CCNC(=O)Nc1ccc(C(=O)Nc2ccccc2)cn1							
8 (≈ 20.4 µM)	0.66	> 64	> 64	1.23	8 (≈ 20.4 µM)	CCNC(=O)Nc1cc(NCc2cccnc2)c(C(=O)Nc2cccnc2)cn1							
64 (≈ 224 µM)	3.5	> 64	> 64	1.19	64 (≈ 224 µM)	CCNC(=O)Nc1ccc(C(=O)Nc2ccncc2)cn1							
0.25 (≈ 0.564 µM)	0.15	> 16	> 64	1.54	> 16	CCNC(=O)Nc1cc(Nc2ccccc2)c(C(=O)Nc2ccc(-n3cncn3)nc2)cn1							

— ChEMBL document CHEMBL3351278, “Pyridine-3-carboxamide-6-yl-ureas as novel inhibitors of bacterial DNA gyrase: structure based design, synthesis, SAR and antimicrobial activity” (Eur J Med Chem, 2014)
